Source: PubChem BioAssay
Activity calls are given as the source filed them.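 How the source made its calls, unless noted: active means GFP response above 150% of the DMSO level; inconclusive means fewer than 70 events counted for a yeast strain; inactive means the rest.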

Experiments:
[1] = hit retest on RPL19A-GFP reporter strain – cell-based, S. cerevisiae, flow cytometry, cherry picks, mother/daughter gates, confirmation (AID 2270;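 active means GFP response below 50% of the DMSO control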); settings: 3 h, at 10 µM, stronger effect = lower value, 100 = same GFP as DMSO wells
[2] = yeast TOR pathway reporter LAP4-GFP change – cell-based, cherry picks, flow cytometry, mother/daughter gates, confirmation (AID 2271;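 active means GFP response above 150% of the DMSO control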;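 further: ratio of sample to DMSO plate mean so 100% equals DMSO level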); settings: S. cerevisiae LAP4-GFP strain, 3 h, at 10 µM, stronger effect = higher value, 100 means same as DMSO control
Outline: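 Test system: GFP-fusion yeast strain. Medium: synthetic complete (SC) yeast growth medium. Timing: 3 h treatment at 30 °C with rotation. Measured by: GFP by flow cytometry. Control set: positive rapamycin (400 ng/mL), negative DMSO.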

[3] = TOR pathway reporter MEP2-GFP, retest of hits – S. cerevisiae, flow cytometry GFP, cherry picks, confirmation (AID 2272;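 active means GFP response above 150% of the DMSO control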;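 further: ratio of well signal to plate DMSO mean so 100% equals DMSO level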); settings: S. cerevisiae MEP2-GFP strain, 3 h, at 10 µM, stronger effect = higher value
[4] = yeast AGP1-GFP fluorescence change, single-dose – cell-based, flow cytometry, S. cerevisiae, cherry picks, confirmation (AID 2273);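 further: median GFP channel fluorescence over the whole cell population gate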; settings: S. cerevisiae AGP1-GFP strain, 3 h, at 10 µM
[5] = TOR pathway CIT2 reporter hit retest – S. cerevisiae, GFP fusion, cherry picks, mother/daughter gates, confirmation (AID 2274); settings: S. cerevisiae CIT2-GFP strain, flow cytometry, 3 h, at 10 µM, stronger effect = higher value
[6] = measured here: daughter cell gate
[7] = measured here: mother cell gate
[8] = measured here: daughter cell gate response
[9] = measured here: mother cell gate response

SMILES | GFP response vs DMSO [1] | GFP response vs DMSO [1, 6] [%] | GFP response vs DMSO [1, 7] [%] | GFP response relative to DMSO [2] | GFP response relative to DMSO [2, 8] [%] | GFP response relative to DMSO [2, 9] [%] | GFP response vs DMSO [3] | GFP response, % of DMSO [4] | GFP response, % of DMSO [5] | GFP response, % of DMSO [5, 6] [%] | GFP response, % of DMSO [5, 7] [%]
O=c1/c(=C/c2cccc3ccccc23)sc2ncnn12 | 112% (inactive) | 113 | 107 | 185% (active) | 177 | 180 | 116% (inactive) | 91.2% (inactive) | 112% (inactive) | 122 | 100
O=C(O)CCCn1nc(-c2ccccc2)c2ccccc21 | 99% (inactive) | 98.4 | 100 | 112% (inactive) | 112 | 111 | 103% (inactive) | 101% (inactive) | 103% (inactive) | 106 | 96.8
C/C(CC(=O)Nc1cc(C)ccn1)=N\NC(=O)c1cccc(F)c1 | 98.6% (inactive) | 97.5 | 98.7 | 97.4% (inactive) | 97.2 | 99.3 | 100% (inactive) | 94.1% (inactive) | 93.9% (inactive) | 94.8 | 93.4
CS(=O)(=O)N1CCc2cc(C(=O)Nc3ccc(COCC(F)(F)F)cc3)ccc21 | 102% (inactive) | 104 | 103 | 92.6% (inactive) | 97.2 | 93.1 | 100% (inactive) | 96.1% (inactive) | 110% (inactive) | 108 | 111
Cc1nc(SC2CC(=O)N(c3ccccc3)C2=O)nc2c1CCCC2 (configuration not stated) | 95.4% (inactive) | 95.9 | 95.8 | 97.9% (inactive) | 97.6 | 97.2 | 96.2% (inactive) | 93.1% (inactive) | 101% (inactive) | 101 | 99.7
CC1CN(c2nc3ccccn3c(=O)c2/C=C(\C#N)C(=O)N2CCOCC2)CC(C)O1 (configuration not stated) | 98.5% (inactive) | 99.3 | 98.4 | 102% (inactive) | 97.5 | 104 | 101% (inactive) | 95% (inactive) | 100% (inactive) | 99.3 | 102
COc1cccc(C(=O)Nc2ccc(NC(=O)c3cc4ccccc4o3)c(OC)c2)c1 | 100% (inactive) | 98.1 | 103 | 89% (inactive) | 92.5 | 89 | 102% (inactive) | 95% (inactive) | 108% (inactive) | 105 | 111
O=c1cnnc(SCc2ccc([N+](=O)[O-])cc2)[nH]1 | 97.4% (inactive) | 99.1 | 96.2 | 102% (inactive) | 101 | 100 | 105% (inactive) | 96% (inactive) | 98.3% (inactive) | 99.1 | 98.5
COc1ccccc1NC1=C(Cl)C(=O)N(c2ccccc2)C1=O | 103% (inactive) | 103 | 103 | 93.7% (inactive) | 92 | 94.1 | 103% (inactive) | 97% (inactive) | 103% (inactive) | 105 | 101
CC1(C(=O)OCc2cc(=O)n3cc(Br)ccc3n2)CC1(Cl)Cl (configuration not stated) | 92.5% (inactive) | 89.9 | 93.8 | 133% (inactive) | 123 | 139 | 94.4% (inactive) | 103% (inactive) | 88.5% (inactive) | 87.3 | 88.8
NS(=O)(=O)c1ccc(Sc2ccccn2)c([N+](=O)[O-])c1 | 97.4% (inactive) | 98.6 | 98.5 | 97.9% (inactive) | 99.2 | 98.3 | 100% (inactive) | 101% (inactive) | 98.3% (inactive) | 101 | 98.5
O=C1C(=O)c2ccc(-c3ccccc3)cc2-c2ccccc21 | 102% (inactive) | 104 | 102 | 117% (inactive) | 110 | 124 | 115% (inactive) | 90.4% (inactive) | 107% (inactive) | 106 | 102
Cc1cccc2nc(-c3cccnc3)c(NCCC(C)C)n12 | 98.8% (inactive) | 99.8 | 99.6 | 89% (inactive) | 89.5 | 92.1 | 107% (inactive) | 98.5% (inactive) | 96.5% (inactive) | 99.7 | 94.4
N#Cc1ccccc1Cn1cc(/C=C/[N+](=O)[O-])c2ccccc21 | 96.3% (inactive) | 98.3 | 95.1 | 132% (inactive) | 129 | 134 | 98.8% (inactive) | 104% (inactive) | 97.2% (inactive) | 100 | 91.8
CC(=O)c1ccccc1NCC(=O)Nc1ccc(C)cc1 | 96.3% (inactive) | 95 | 96 | 99.8% (inactive) | 98.2 | 101 | 103% (inactive) | 100% (inactive) | 93.4% (inactive) | 95.2 | 92.8
COC(=O)c1ccc(C2Nc3cccc4cccc(c34)N2)cc1 | 105% (inactive) | 102 | 106 | 129% (inactive) | 123 | 133 | 103% (inactive) | 92.8% (inactive) | 93% (inactive) | 90.2 | 93.2
CCc1ccc2c(c1)C1(NN=C(c3cccc4ccccc34)S1)C(=O)N2 (configuration not stated) | 96% (inactive) | 96.7 | 93.1 | 111% (inactive) | 105 | 114 | 97.2% (inactive) | 102% (inactive) | 93.1% (inactive) | 99.3 | 88.2
C/C(=N\NC(=O)c1ccc(Br)cc1)c1ccccc1 | 98% (inactive) | 97.9 | 98 | 97.9% (inactive) | 99.2 | 98.3 | 102% (inactive) | 94.3% (inactive) | 99.7% (inactive) | 99.1 | 98.5
O=C(N/N=C/c1ccc(F)cc1)c1ccc(Br)cc1 | 99.6% (inactive) | 98.6 | 98 | 111% (inactive) | 109 | 109 | 96.8% (inactive) | 99.6% (inactive) | 102% (inactive) | 101 | 87
COc1ccc(N2CCN(C(=O)c3ccc(OCC4CCCO4)cc3)CC2)cc1 (configuration not stated) | 99.2% (inactive) | 98.8 | 98.3 | 99.5% (inactive) | 101 | 98.4 | 99% (inactive) | 99.8% (inactive) | 100% (inactive) | 101 | 99.3
Cc1n[nH]c(C)c1N1C(=O)c2cccc3c(Br)ccc(c23)C1=O | 101% (inactive) | 100 | 101 | 98.8% (inactive) | 99.3 | 98.5 | 104% (inactive) | 92.5% (inactive) | 96.4% (inactive) | 96.4 | 94.5
O=C(NNC(=S)NC(=O)c1cn(-c2ccccc2)nc1-c1ccccc1)c1ccncc1 | 98% (inactive) | 101 | 94.8 | 143% (inactive) | 125 | 146 | 101% (inactive) | 99.5% (inactive) | 98.6% (inactive) | 103 | 96
COc1cc(N2C(=O)C=CC2=O)c(OC)cc1Cl | 85.7% (inactive) | 90 | 75 | 303% (active) | 211 | 272 | 133% (inactive) | 108% (inactive) | 90% (inactive) | 96.5 | 79.4
Cc1ccccc1C(=O)NNC(=S)NC(=O)c1ccc(Cl)cc1Cl | 104% (inactive) | 105 | 104 | 143% (inactive) | 124 | 140 | 118% (inactive) | 97.1% (inactive) | 101% (inactive) | 109 | 94.5
Cc1cc(C)c(C(=O)COC(=O)c2ccc([N+](=O)[O-])o2)cc1C | 100% (inactive) | 102 | 98.2 | 102% (inactive) | 102 | 104 | 101% (inactive) | 105% (inactive) | 100% (inactive) | 101 | 97.1
Cc1cccc(N=c2c([N+](=O)[O-])nn(-c3ccc(Cl)cc3)n2O)c1 | 97% (inactive) | 95.1 | 97.7 | 111% (inactive) | 104 | 114 | 102% (inactive) | 90.4% (inactive) | 107% (inactive) | 103 | 108
COc1ccccc1C(=O)N1CCN(c2cccc(C(F)(F)F)c2)CC1 | 96.2% (inactive) | 97.3 | 97.4 | 95.3% (inactive) | 96.5 | 94.6 | 99.5% (inactive) | 98.9% (inactive) | 99.3% (inactive) | 100 | 100
